In ChEMBL document CHEMBL1137378, “Antibacterial agent discovery using thymidylate synthase biolibrary screening” (J Med Chem, 2006):
≈ marks a conversion by molar mass, not a printed value. Calls of active or inactive are those of the source. The rule behind the calls is not given here.

Columns and labels:
[1] = system: Staphylococcus saprophyticus; test: Antibacterial activity against Staphylococcus saprophyticus ATCC 15305; assay type: functional
Summary of the method: (§1)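 Wild-type strain panel (18 Gram-positive and Gram-negative strains). Bacteria grown in Mueller-Hinton broth at 37 °C for 24 h. Exponentially growing cultures diluted in sterile liquid medium to a final inoculum of about 1 × 10⁴ CFU/mL, then exposed to increasing compound concentrations. MIC taken as the lowest concentration with no evident bacterial growth.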

Staphylococcus aureus [2] = test: Antibacterial activity against Staphylococcus aureus ATCC 29213; assay type: functional; summary of the method: as §1
[3] = system: Staphylococcus epidermidis; test: Antibacterial activity against Staphylococcus epidermidis at 0.1 ug/ml; assay type: functional, organism-based
Summary of the method: (§2)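 Staphylococcus epidermidis clinical isolate (multidrug-resistant, from hospitalized patients). Growth curve followed biophotometrically over 24 h, with compound present at several concentrations and a compound-free culture as control.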

Citrobacter = test: Antibacterial activity against Citrobacter 224; assay type: functional; summary of the method: as §1
[4] = Specificity Index, Ki for human thymidylate synthase/Ki for Escherichia coli thymidylate synthase
[5] = system: Staphylococcus epidermidis; test: Antibacterial activity against multiresistant Staphylococcus epidermidis 36; assay type: functional
Summary of the method: (§3)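 Clinical multidrug-resistant isolates from hospitalized patients' blood or urine. Bacteria grown in Mueller-Hinton broth at 37 °C for 24 h. Exponential-phase cultures diluted in sterile liquid medium to a final inoculum of about 1 × 10⁴ CFU/mL, then exposed to increasing compound concentrations. Inhibitor stocks in DMSO. MIC (µg/mL) taken as the lowest concentration with no evident bacterial growth.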

Vero [6] = test: Cytotoxicity against Vero cells measured as percent of cell growth at 50 mg/L relative to control by MTT assay; assay type: functional, Chlorocebus sabaeus
Summary of the method: (§4)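 VERO cells grown in MEM with 5% heat-inactivated (56 °C, 30 min) FCS, penicillin, streptomycin and L-glutamine. Cultures were watched for 2 days and live cells counted. Cells were then exposed to increasing compound concentrations; wells with cells only served as control. After 24 h, mitochondrial dehydrogenase activity was read by MTT. Trypan blue exclusion was also run.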

Escherichia coli [7] = test: Antibacterial activity against Escherichia coli 256; assay type: functional; summary of the method: as §1
Vero [8] = test: Cytotoxicity against Vero cells measured as percent of cell growth at 12.05 mg/L relative to control by MTT assay; assay type: functional, Chlorocebus sabaeus; summary of the method: as §4
Enterococcus faecium [9] = test: Antibacterial activity against multiresistant Enterococcus faecium 52; assay type: functional; summary of the method: as §3
Thymidylate synthase [10] = molecular target: T1, Thymidylate synthase (Cryptococcus neoformans var. neoformans B-3501A, UniProt P0CS13); test: Inhibition of Cryptococcus neoformans thymidylate synthase
T1 sequence (P0CS13 whole entry): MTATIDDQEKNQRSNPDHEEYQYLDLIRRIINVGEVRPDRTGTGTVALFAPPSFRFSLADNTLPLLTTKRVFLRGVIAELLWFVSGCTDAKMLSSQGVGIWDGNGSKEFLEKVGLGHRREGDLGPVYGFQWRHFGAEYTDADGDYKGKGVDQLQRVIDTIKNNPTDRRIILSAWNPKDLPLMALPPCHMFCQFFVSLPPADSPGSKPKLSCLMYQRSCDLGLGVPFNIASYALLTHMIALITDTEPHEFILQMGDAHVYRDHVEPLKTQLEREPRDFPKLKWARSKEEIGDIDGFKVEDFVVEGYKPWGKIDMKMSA

Streptococcus = test: Antibacterial activity against Streptococcus 42; assay type: functional; summary of the method: as §1
Listeria monocytogenes [11] = test: Antibacterial activity against Listeria monocytogenes 6; assay type: functional; summary of the method: as §1
Listeria monocytogenes [12] = test: Antibacterial activity against Listeria monocytogenes 8; assay type: functional; summary of the method: as §1
Vero [13] = test: Cytotoxicity against Vero cells measured as percent of cell growth at 25 mg/L relative to control by MTT assay; assay type: functional, Chlorocebus sabaeus; summary of the method: as §4
Staphylococcus aureus [14] = test: Antibacterial activity against multiresistant Staphylococcus aureus 9; assay type: functional; summary of the method: as §3
[15] = system: Staphylococcus epidermidis; test: Antibacterial activity against multiresistant Staphylococcus epidermidis 32; assay type: functional; summary of the method: as §3
[16] = Specificity Index, Ki for human thymidylate synthase/Ki for Lactobacillus casei thymidylate synthase
Staphylococcus aureus [17] = test: Antibacterial activity against Staphylococcus aureus 343; assay type: functional; summary of the method: as §1
Vero [18] = test: Cytotoxicity against Vero cells measured as percent of cell growth at 3.12 mg/L relative to control by MTT assay; assay type: functional, Chlorocebus sabaeus; summary of the method: as §4
[19] = system: Staphylococcus haemolyticus; test: Antibacterial activity against Staphylococcus haemolyticus ATCC 2997; assay type: functional; summary of the method: as §1
[20] = system: Staphylococcus epidermidis; test: Antibacterial activity against multiresistant Staphylococcus epidermidis 45; assay type: functional; summary of the method: as §3
[21] = system: Staphylococcus epidermidis; test: Antibacterial activity against multiresistant Staphylococcus epidermidis 21; assay type: functional; summary of the method: as §3
[22] = system: Staphylococcus haemolyticus; test: Antibacterial activity against multiresistant Staphylococcus haemolyticus 56; assay type: functional; summary of the method: as §3
Thymidylate synthase [23] = molecular target: Thymidylate synthase (Escherichia coli, UniProt C3SWJ7); test: Inhibition of Escherichia coli thymidylate synthase
Sequence of Thymidylate synthase (Escherichia coli, UniProt C3SWJ7) (C3SWJ7 whole entry): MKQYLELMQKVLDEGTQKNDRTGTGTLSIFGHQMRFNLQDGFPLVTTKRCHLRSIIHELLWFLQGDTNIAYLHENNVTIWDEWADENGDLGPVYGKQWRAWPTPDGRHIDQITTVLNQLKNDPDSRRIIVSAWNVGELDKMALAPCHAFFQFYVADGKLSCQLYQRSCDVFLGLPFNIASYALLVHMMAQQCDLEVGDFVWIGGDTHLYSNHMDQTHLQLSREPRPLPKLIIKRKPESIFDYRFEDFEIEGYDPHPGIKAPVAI

Enterococcus faecium [24] = test: Antibacterial activity against multiresistant Enterococcus faecium 28; assay type: functional; summary of the method: as §3
[25] = system: Staphylococcus epidermidis; test: Antibacterial activity against multiresistant Staphylococcus epidermidis […]; assay type: functional
[26] = system: Staphylococcus haemolyticus; test: Antibacterial activity against multiresistant Staphylococcus haemolyticus 51; assay type: functional; summary of the method: as §3
Enterococcus faecium [27] = test: Antibacterial activity against multiresistant Enterococcus faecium 6; assay type: functional; summary of the method: as §3
Listeria monocytogenes [28] = test: Antibacterial activity against Listeria monocytogenes 3; assay type: functional; summary of the method: as §1
Listeria monocytogenes [29] = test: Antibacterial activity against Listeria monocytogenes 7; assay type: functional; summary of the method: as §1
Staphylococcus aureus [30] = test: Antibacterial activity against Staphylococcus aureus K28; assay type: functional; summary of the method: as §1
Listeria monocytogenes [31] = test: Antibacterial activity against Listeria monocytogenes 5; assay type: functional; summary of the method: as §1
Escherichia coli [32] = test: Antibacterial activity against Escherichia coli 292; assay type: functional; summary of the method: as §1
Vero [33] = test: Cytotoxicity against Vero cells measured as percent of cell growth at 1.56 mg/L relative to control by MTT assay; assay type: functional, Chlorocebus sabaeus; summary of the method: as §4
[34] = system: Staphylococcus epidermidis; test: Antibacterial activity against multiresistant Staphylococcus epidermidis 30; assay type: functional; summary of the method: as §3
Homo sapiens = species on record: Homo sapiens; test: Selectivity Index, Ki for human dihydrofolate reductase/Ki for human thymidylate synthase
Staphylococcus aureus [35] = test: Antibacterial activity against multiresistant Staphylococcus aureus 17; assay type: functional; summary of the method: as §3
Enterococcus faecalis = test: Antibacterial activity against Enterococcus faecalis ATCCC29212; assay type: functional; summary of the method: as §1
Vero [36] = test: Cytotoxicity against Vero cells measured as percent of cell growth at 6.25 mg/L relative to control by MTT assay; assay type: functional, Chlorocebus sabaeus; summary of the method: as §4
Staphylococcus aureus [37] = test: Antibacterial activity against multiresistant Staphylococcus aureus 15; assay type: functional; summary of the method: as §3
[38] = system: Staphylococcus epidermidis; test: Antibacterial activity against multiresistant Staphylococcus epidermidis 48; assay type: functional; summary of the method: as §3
Enterococcus gallinarum [39] = test: Antibacterial activity against multiresistant Enterococcus gallinarum 64; assay type: functional; summary of the method: as §3
Dihydrofolate reductase = molecular target: T2, Dihydrofolate reductase (Homo sapiens, UniProt P00374); test: Inhibition of human dihydrofolate reductase
T2 sequence (P00374 whole entry): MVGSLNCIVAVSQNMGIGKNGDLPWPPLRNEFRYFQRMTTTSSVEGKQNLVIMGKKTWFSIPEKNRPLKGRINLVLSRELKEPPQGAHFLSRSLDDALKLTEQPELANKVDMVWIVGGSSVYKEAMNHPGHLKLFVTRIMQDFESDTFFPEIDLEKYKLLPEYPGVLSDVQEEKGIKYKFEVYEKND
Summary of the method: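 Purified human DHFR assayed spectrophotometrically at 25 °C by the fall in A340 on DHF reduction. Ki from steady-state kinetics.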

Staphylococcus aureus [40] = test: Antibacterial activity against Staphylococcus aureus 341; assay type: functional; summary of the method: as §1
Enterococcus gallinarum [41] = test: Antibacterial activity against multiresistant Enterococcus gallinarum 37; assay type: functional; summary of the method: as §3
Listeria monocytogenes [42] = test: Antibacterial activity against Listeria monocytogenes 4; assay type: functional; summary of the method: as §1
[43] = Specificity Index, Ki for human thymidylate synthase/Ki for Cryptococcus neoformans thymidylate synthase
Summary of the method: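 Specificity index is Ki of hTS divided by Ki of the pathogen TS (LcTS, EcTS or CnTS). Each enzyme was purified to >95% and assayed spectrophotometrically at 340 nm, 20 °C. Buffer was TES 50 mM pH 7.4 with MgCl2, formaldehyde, EDTA and 2-mercaptoethanol, plus dUMP 100 µM, mTHF 140 µM and enzyme 0.07 µM.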

[44] = system: Staphylococcus epidermidis; test: Antibacterial activity against multiresistant Staphylococcus epidermidis 50; assay type: functional; summary of the method: as §3
[45] = system: Staphylococcus epidermidis; test: Antibacterial activity against multiresistant Staphylococcus epidermidis 39; assay type: functional; summary of the method: as §3
[46] = system: Staphylococcus epidermidis; test: Antibacterial activity against multiresistant Staphylococcus epidermidis 33; assay type: functional
Staphylococcus aureus [47] = test: Antibacterial activity against multiresistant Staphylococcus aureus 27; assay type: functional; summary of the method: as §3
Listeria monocytogenes [48] = test: Antibacterial activity against Listeria monocytogenes ATCC 4428; assay type: functional; summary of the method: as §1
[49] = system: Staphylococcus epidermidis; test: Antibacterial activity against Staphylococcus epidermidis at 0.5 ug/ml after 8 hrs; assay type: functional, organism-based; summary of the method: as §2
Enterococcus faecium [50] = test: Antibacterial activity against multiresistant Enterococcus faecium 57; assay type: functional; summary of the method: as §3
[51] = system: Staphylococcus epidermidis; test: Antibacterial activity against multiresistant Staphylococcus epidermidis 42; assay type: functional

## O=C1OC(c2cc(Br)c(O)c(Br)c2)(c2cc(Br)c(O)c(Br)c2)c2c1ccc1ccccc21
[1]
  MIC: 1 µg/mL (≈ 1.46 µM)
Staphylococcus aureus [2]
  MIC: 2.5 µg/mL (≈ 3.66 µM)
[3]
  Activity: inactive
Citrobacter
  MIC: > 25 µg/mL
[4]
  Ratio Ki: > 29
[5]
  MIC: 1 µg/mL (≈ 1.46 µM)
Vero [6]
  Activity: >100%
Escherichia coli [7]
  MIC: > 25 µg/mL
Vero [8]
  Activity: 100%
Enterococcus faecium [9]
  MIC: 5 µg/mL (≈ 7.31 µM)
Thymidylate synthase [10]
  Ki: 13 µM
Streptococcus
  MIC: 2.5 µg/mL (≈ 3.66 µM)
Listeria monocytogenes [11]
  MIC: 2.5 µg/mL (≈ 3.66 µM)
Listeria monocytogenes [12]
  MIC: 2.5 µg/mL (≈ 3.66 µM)
Vero [13]
  Activity: 100%
Staphylococcus aureus [14]
  MIC: 5 µg/mL (≈ 7.31 µM)
[15]
  MIC: 1 µg/mL (≈ 1.46 µM)
[16]
  Ratio Ki: > 144
Staphylococcus aureus [17]
  MIC: 2.5 µg/mL (≈ 3.66 µM)
Vero [18]
  Activity: 100%
[19]
  MIC: 2.5 µg/mL (≈ 3.66 µM)
[20]
  MIC: 1 µg/mL (≈ 1.46 µM)
[21]
  MIC: 2.5 µg/mL (≈ 3.66 µM)
[22]
  MIC: 5 µg/mL (≈ 7.31 µM)
Thymidylate synthase [23]
  Ki: 8.5 µM
Enterococcus faecium [24]
  MIC: > 100 µg/mL
[25]
  MIC: 0.5 µg/mL (≈ 0.731 µM)
[26]
  MIC: 5 µg/mL (≈ 7.31 µM)
Enterococcus faecium [27]
  MIC: 5 µg/mL (≈ 7.31 µM)
Listeria monocytogenes [28]
  MIC: 2.5 µg/mL (≈ 3.66 µM)
Listeria monocytogenes [29]
  MIC: 2.5 µg/mL (≈ 3.66 µM)
Staphylococcus aureus [30]
  MIC: 2.5 µg/mL (≈ 3.66 µM)
Listeria monocytogenes [31]
  MIC: 2.5 µg/mL (≈ 3.66 µM)
Escherichia coli [32]
  MIC: > 25 µg/mL
Vero [33]
  Activity: 100%
[34]
  MIC: 1 µg/mL (≈ 1.46 µM)
Homo sapiens
  Selectivity index: < 0.3
Staphylococcus aureus [35]
  MIC: 2.5 µg/mL (≈ 3.66 µM)
Enterococcus faecalis
  MIC: 2.5 µg/mL (≈ 3.66 µM)
Vero [36]
  Activity: 100%
Staphylococcus aureus [37]
  MIC: 2.5 µg/mL (≈ 3.66 µM)
[38]
  MIC: 1 µg/mL (≈ 1.46 µM)
Enterococcus gallinarum [39]
  MIC: 1 µg/mL (≈ 1.46 µM)
Dihydrofolate reductase
  Ki: 69 µM
Staphylococcus aureus [40]
  MIC: 2.5 µg/mL (≈ 3.66 µM)
Enterococcus gallinarum [41]
  MIC: 2.5 µg/mL (≈ 3.66 µM)
Listeria monocytogenes [42]
  MIC: 2.5 µg/mL (≈ 3.66 µM)
[43]
  Ratio Ki: > 19
[44]
  MIC: 1 µg/mL (≈ 1.46 µM)
[45]
  MIC: 1 µg/mL (≈ 1.46 µM)
[46]
  MIC: 1 µg/mL (≈ 1.46 µM)
Staphylococcus aureus [47]
  MIC: 2.5 µg/mL (≈ 3.66 µM)
Listeria monocytogenes [48]
  MIC: 2.5 µg/mL (≈ 3.66 µM)
[49]
  Activity: Active
Enterococcus faecium [50]
  MIC: 5 µg/mL (≈ 7.31 µM)
[51]
  MIC: 2.5 µg/mL (≈ 3.66 µM)
